Measurements: ChEMBL document CHEMBL1122792, “Synthesis and biological evaluation of radiolabeled beta-ruthenocenylalanine” (J Med Chem, 1984)

What was measured:
Rattus norvegicus [1] = test: Distribution of Radioactivity in stomach of Fisher 344 Rats by intravenous administration of compound after 4 hour expressed as dose/gram; type: ADME, organism-based; conditions: in vivo
Procedure, shortened: (§1)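 Female Fischer 344 rats, 10-12 weeks old (170-200 g), food and water ad libitum; four rats per time point. About 6.3 μCi given in 0.05 mL saline (pH 7.4, filtered) by lateral tail vein under ether anesthesia. Tissues sampled at 5 min, 1 h, 4 h or 1 day. %ID/g computed from injectate standards; mean and range given.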

Rattus norvegicus [2] = test: Distribution of Radioactivity in kidneys of Fisher 344 Rats by intravenous administration of compound after 1 hour expressed as dose/gram; type: ADME, organism-based, Kidney; conditions: in vivo
Procedure, shortened: (§2)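 Female Fischer 344 rats, 10-12 weeks old (170-200 g), fed and watered ad libitum; four rats per time point. Each received ~6.3 μCi in 0.05 mL saline (pH 7.4, filtered), given by lateral tail vein under ether anesthesia. Tissues taken at 5 min, 1 h, 4 h and 1 day. Injectate standards used; values as mean % injected dose/g with range.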

Mus musculus [3] = test: Distribution of Radioactivity in pancreas of CD-1 Mice by intravenous administration of compound after 5 minutes expressed as dose/gram; type: ADME, organism-based; conditions: in vivo
Procedure, shortened: (§3)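 Female CD-1 mice, 7 1/2 weeks old (25-29 g), fed and watered ad libitum. Agent given in physiological saline, pH adjusted to 7.4 and filtered, by lateral tail vein injection under ether anesthesia. Tissues collected at 5 min, 1 h, 4 h and 1 day. Injectate samples counted as standard; results as mean % injected dose/g with range.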

Mus musculus [4] = test: Distribution of Radioactivity in small intestine of CD-1 Mice by intravenous administration of compound after 1 hr expressed as dose/gram; type: ADME, organism-based; conditions: in vivo; procedure, shortened: as §3
Mus musculus [5] = test: Distribution of Radioactivity in adrenals of CD-1 Mice by intravenous administration of compound after 5 minutes expressed as dose/gram; type: ADME, organism-based, Adrenal gland; conditions: in vivo; procedure, shortened: as §3
Rattus norvegicus [6] = test: Distribution of Radioactivity in lungs of Fisher 344 Rats by intravenous administration of compound after 5 minutes expressed as dose/gram; type: ADME, organism-based, Lung; conditions: in vivo; procedure, shortened: as §2
Mus musculus [7] = test: Distribution of Radioactivity in blood of CD-1 Mice by intravenous administration of compound after 5 minutes expressed as dose/gram; type: ADME, organism-based; conditions: in vivo; procedure, shortened: as §3
Rattus norvegicus [8] = test: Distribution of Radioactivity in pancreas of Fisher 344 Rats by intravenous administration of compound after 1 hour expressed as dose/gram; type: ADME, organism-based; conditions: in vivo; procedure, shortened: as §2
Mus musculus [9] = test: Distribution of Radioactivity in kidneys of CD-1 Mice by intravenous administration of compound after 4 hr expressed as dose/gram; type: ADME, organism-based, Kidney; conditions: in vivo; procedure, shortened: as §3
Rattus norvegicus [10] = test: Distribution of Radioactivity in adrenals of Fisher 344 Rats by intravenous administration of compound after 1 hour expressed as dose/gram; type: ADME, organism-based, Adrenal gland; conditions: in vivo; procedure, shortened: as §2
Rattus norvegicus [11] = test: Distribution of Radioactivity in pancreas of Fisher 344 Rats by intravenous administration of compound after 4 hour expressed as dose/gram; type: ADME, organism-based; conditions: in vivo; procedure, shortened: as §2
Rattus norvegicus [12] = test: Distribution of Radioactivity in blood of Fisher 344 Rats by intravenous administration of compound after 1 day expressed as dose/gram; type: ADME, organism-based; conditions: in vivo, 24 h; procedure, shortened: as §2
Rattus norvegicus [13] = test: Distribution of Radioactivity in spleen of Fisher 344 Rats by intravenous administration of compound after 5 minutes expressed as dose/gram; type: ADME, organism-based; conditions: in vivo; procedure, shortened: as §1
Rattus norvegicus [14] = test: Distribution of Radioactivity in stomach of Fisher 344 Rats by intravenous administration of compound after 1 day expressed as dose/gram; type: ADME, organism-based; conditions: in vivo, 24 h; procedure, shortened: as §1
Rattus norvegicus [15] = test: Distribution of Radioactivity in spleen of Fisher 344 Rats by intravenous administration of compound after 4 hour expressed as dose/gram; type: ADME, organism-based; conditions: in vivo; procedure, shortened: as §1
Mus musculus [16] = test: Distribution of Radioactivity in lungs of CD-1 Mice by intravenous administration of compound after 5 minutes expressed as dose/gram; type: ADME, organism-based, Lung; conditions: in vivo; procedure, shortened: as §3
Mus musculus [17] = test: Distribution of Radioactivity in liver of CD-1 Mice […] by intravenous administration of compound after 5 minutes expressed as dose/gram; type: ADME, organism-based; conditions: in vivo; procedure, shortened: as §3
Mus musculus [18] = test: Distribution of Radioactivity in stomach of CD-1 Mice by intravenous administration of compound after 1 hr expressed as dose/gram; type: ADME, organism-based; conditions: in vivo
Procedure, shortened: (§4)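 Female CD-1 mice, 7 1/2 weeks old (25-29 g), fed and watered ad libitum. Radiotracer in physiological saline, pH 7.4, filtered, injected via lateral tail vein under ether anesthesia. Tissues taken at 5 min, 1 h, 4 h or 1 day. Percent injected dose per gram calculated against assayed samples of the injected solution; mean with range reported.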

Mus musculus [19] = test: Distribution of Radioactivity in blood of CD-1 Mice by intravenous administration of compound after 1 day expressed as dose/gram; type: ADME, organism-based; conditions: in vivo, 24 h; procedure, shortened: as §3
Mus musculus [20] = test: Distribution of Radioactivity in small intestine of CD-1 Mice by intravenous administration of compound after 1 day expressed as dose/gram; type: ADME, organism-based; conditions: in vivo, 24 h; procedure, shortened: as §3
Rattus norvegicus [21] = test: Distribution of Radioactivity in adrenals of Fisher 344 Rats by intravenous administration of compound after 4 hour expressed as dose/gram; type: ADME, organism-based, Adrenal gland; conditions: in vivo; procedure, shortened: as §2
Mus musculus [22] = test: Distribution of Radioactivity in kidneys of CD-1 Mice by intravenous administration of compound after 1 hr expressed as dose/gram; type: ADME, organism-based, Kidney; conditions: in vivo; procedure, shortened: as §3
Rattus norvegicus [23] = test: Distribution of Radioactivity in adrenals of Fisher 344 Rats by intravenous administration of compound after 1 day expressed as dose/gram; type: ADME, organism-based, Adrenal gland; conditions: in vivo, 24 h; procedure, shortened: as §2
Rattus norvegicus [24] = test: Distribution of Radioactivity in blood of Fisher 344 Rats by intravenous administration of compound after 5 minutes expressed as dose/gram; type: ADME, organism-based; conditions: in vivo; procedure, shortened: as §2
Mus musculus [25] = test: Distribution of Radioactivity in small intestine of CD-1 Mice by intravenous administration of compound after 5 minutes expressed as dose/gram; type: ADME, organism-based; conditions: in vivo; procedure, shortened: as §4
Rattus norvegicus [26] = test: Distribution of Radioactivity in liver of Fisher 344 Rats by intravenous administration of compound after 1 hour expressed as dose/gram; type: ADME, organism-based; conditions: in vivo; procedure, shortened: as §2
Mus musculus [27] = test: Distribution of Radioactivity in kidneys of CD-1 Mice by intravenous administration of compound after 1 day expressed as dose/gram; type: ADME, organism-based, Kidney; conditions: in vivo, 24 h; procedure, shortened: as §3
Rattus norvegicus [28] = test: Distribution of Radioactivity in pancreas of Fisher 344 Rats by intravenous administration of compound after 5 minutes expressed as dose/gram; type: ADME, organism-based; conditions: in vivo; procedure, shortened: as §2
Rattus norvegicus [29] = test: Distribution of Radioactivity in small intestine of Fisher 344 Rats by intravenous administration of compound after 4 hour expressed as dose/gram; type: ADME, organism-based; conditions: in vivo; procedure, shortened: as §1
Mus musculus [30] = test: Distribution of Radioactivity in stomach of CD-1 Mice by intravenous administration of compound after 1 day expressed as dose/gram; type: ADME, organism-based; conditions: in vivo, 24 h; procedure, shortened: as §4
Mus musculus [31] = test: Distribution of Radioactivity in lungs of CD-1 Mice by intravenous administration of compound after 1 day expressed as dose/gram; type: ADME, organism-based, Lung; conditions: in vivo, 24 h; procedure, shortened: as §3
Mus musculus [32] = test: Distribution of Radioactivity in thymus of CD-1 Mice by intravenous administration of compound after 1 hr expressed as dose/gram; type: ADME, organism-based; conditions: in vivo; procedure, shortened: as §4
Mus musculus [33] = test: Distribution of Radioactivity in pancreas of CD-1 Mice by intravenous administration of compound after 4 hr expressed as dose/gram; type: ADME, organism-based; conditions: in vivo; procedure, shortened: as §3
Rattus norvegicus [34] = test: Distribution of Radioactivity in lungs of Fisher 344 Rats by intravenous administration of compound after 1 day expressed as dose/gram; type: ADME, organism-based, Lung; conditions: in vivo, 24 h; procedure, shortened: as §2
Rattus norvegicus [35] = test: Distribution of Radioactivity in liver of Fisher 344 Rats by intravenous administration of compound after 5 minutes expressed as dose/gram; type: ADME, organism-based; conditions: in vivo; procedure, shortened: as §2
Rattus norvegicus [36] = test: Distribution of Radioactivity in blood of Fisher 344 Rats by intravenous administration of compound after 4 hour expressed as dose/gram; type: ADME, organism-based; conditions: in vivo; procedure, shortened: as §2
Rattus norvegicus [37] = test: Distribution of Radioactivity in liver of Fisher 344 Rats by intravenous administration of compound after 1 day expressed as dose/gram; type: ADME, organism-based; conditions: in vivo, 24 h; procedure, shortened: as §2
Rattus norvegicus [38] = test: Distribution of Radioactivity in spleen of Fisher 344 Rats by intravenous administration of compound after 1 day expressed as dose/gram; type: ADME, organism-based; conditions: in vivo, 24 h; procedure, shortened: as §1

beta-[103,106Ru]Ruthenocenylalanine
Injected (Rattus norvegicus [1]): 0.028%
Injected (Rattus norvegicus [2]): 2.717%
Injected (Mus musculus [3]): 1.749%
Injected (Mus musculus [4]): 2.641%
Injected (Mus musculus [5]): 6.85%
Injected (Rattus norvegicus [6]): 1.123%
Injected (Mus musculus [7]): 6.768%
Injected (Rattus norvegicus [8]): 0.299%
Injected (Mus musculus [9]): 1.321%
Injected (Rattus norvegicus [10]): 0.141%
Injected (Rattus norvegicus [11]): 0.044%
Injected (Rattus norvegicus [12]): 0.051%
Injected (Rattus norvegicus [13]): 0.355%
Injected (Rattus norvegicus [14]): 0.023%
Injected (Rattus norvegicus [15]): 0.062%
Injected (Mus musculus [16]): 3.603%
Injected (Mus musculus [17]): 7.75%
Injected (Mus musculus [18]): 0.326%
Injected (Mus musculus [19]): 0.086%
Injected (Mus musculus [20]): 0.059%
Injected (Rattus norvegicus [21]): 0.047%
Injected (Mus musculus [22]): 4.59%
Injected (Rattus norvegicus [23]): 0.044%
Injected (Rattus norvegicus [24]): 1.949%
Injected (Mus musculus [25]): 1.739%
Injected (Rattus norvegicus [26]): 1.27%
Injected (Mus musculus [27]): 0.871%
Injected (Rattus norvegicus [28]): 0.361%
Injected (Rattus norvegicus [29]): 0.218%
Injected (Mus musculus [30]): 0.032%
Injected (Mus musculus [31]): 0.252%
Injected (Mus musculus [32]): 0.35%
Injected (Mus musculus [33]): 0.16%
Injected (Rattus norvegicus [34]): 0.065%
Injected (Rattus norvegicus [35]): 2.844%
Injected (Rattus norvegicus [36]): 0.134%
Injected (Rattus norvegicus [37]): 0.15%
Injected (Rattus norvegicus [38]): 0.065%
